Reference: ChEMBL document CHEMBL4316598, “Synthesis, antiproliferative and apoptosis induction potential activities of novel bis(indolyl)hydrazide-hydrazone derivatives” (Bioorg Med Chem, 2019)
Activity calls are given as the source filed them. The rule behind the calls is not given here.

Columns and labels:
MCF7 [1] = assay: Induction of apoptosis in human MCF7 cells assessed as increase in Mcl-1 short level at 1 to 3 uM after 24 hrs by Western blot analysis; type: functional, cell-based
Method in brief: (§1)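 Cells were treated at 1, 3 and 5 µM for 24 h at 37 °C. Lysis was in ice-cold Triton X-100 buffer with protease and phosphatase inhibitors; nuclear proteins were extracted separately. Protein was quantified by BCA. Lysates were separated by electrophoresis, transferred to nitrocellulose and blocked in non-fat milk for 1 h. Primary antibody was applied overnight at 4 °C and secondary for 1 h at 28 °C. Detection was by enhanced chemiluminescence.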

HeLa [2] = assay: Induction of apoptosis in human HeLa cells assessed as up-regulation of acetylated p53 level at 5 uM after 24 hrs by sandwich ELISA; type: functional, cell-based
Method in brief: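 Cells were treated at 5 µM for 12, 24 and 48 h. Lysis was in ice-cold lysis buffer with 1 mM PMSF (5 min on ice), followed by three freeze-thaw cycles and a 10 min spin at 4 °C. Acetylated and total p53 were measured in the supernatant by kit sandwich ELISA, read at 450 nm. The control index is sample absorbance divided by that of untreated cells at the same time. Values are mean ± SD of triplicate experiments.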

MCF7 [3] = assay: Induction of ROS generation in human MCF7 cells at 5 uM after 12 hrs by CM-H2DCFDA staining-based FACS analysis; type: functional, cell-based
Method in brief: (§2)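 CM-H2DCFDA ROS: HeLa or MCF-7 cells at 2×10^6/well in 6-well plates treated with 5 μM (final) for 12 or 24 h at 37 °C. Cells harvested, washed with PBS, stained with CM-H2DCFDA in PBS 30 min at 37 °C, washed with ice-cold PBS. Read by FACScan with 488 nm argon laser.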

MCF7 [4] = assay: Induction of ERK/MAPK signal transduction pathway in human MCF7 cells assessed as increase in c-jun level; type: cell-based
MCF7 [5] = assay: Induction of cell cycle arrest in human MCF7 cells at 1 uM after 16 hrs by propidium iodide/RNase A staining based FACS analysis; type: functional
Method in brief: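 Cells were seeded at 1 million cells/mL in 24-well plates and grown to 70% confluence. They were exposed at 1 µM for 16 h, washed in cold PBS, fixed in absolute ethanol and stored at −20 °C. Staining was with RNase A (20 µg/mL final) and PI (50 µg/mL final) for 30 min at 37 °C in the dark. Results are given as the percentage of cells in each cell-cycle phase by FACS.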

MCF7 [6] = assay: Induction of ERK/MAPK signal transduction pathway in human MCF7 cells assessed as increase in c-fos level; type: cell-based
HeLa [7] = assay: Induction of apoptosis in human HeLa cells assessed as early apoptotic cells at 1 uM after 16 hrs by annexin-V FITC/propidium iodide staining based flow cytometric analysis relative to control; type: functional
Method in brief: (§3)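 Cells were grown in DMEM with 10% heat-inactivated FBS at 37 °C and 5% CO₂, then plated at 500,000 cells/well in 24-well plates. They were treated from a DMSO stock (DMSO ≤0.1%) for 8, 12 or 16 h. After a PBS wash, cells were resuspended in binding buffer (10 mM HEPES pH 7.4, 2.5 mM CaCl₂, 140 mM NaCl, 0.1% BSA), stained 40 min with FITC-annexin V, then with PI, and run on the flow cytometer immediately. Values are the mean of three independent experiments.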

MDA-MB-231 = assay: Cytotoxicity against human MDA-MB-231 cells assessed as reduction in cell viability after 4 hrs by MTT assay; type: functional, cell-based
Method in brief: (§4)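 MTT: 10,000–20,000 cells/well attached for 16 h, then washed twice with serum-free RPMI. Treated with 1–200 µM for 4 h, 3 parallel runs per concentration. MTT added for 2 h; medium partly removed and isopropanol added. A590 read. Viability = (A treated − A doxorubicin)/(A medium − A doxorubicin)×100. Mean of three experiments, triplicate wells each.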

MCF7 [8] = assay: Cytotoxicity against human MCF7 cells assessed as reduction in cell viability after 4 hrs by MTT assay; type: functional, cell-based; method in brief: as §4
MCF7 [9] = assay: Induction of apoptosis in human MCF7 cells assessed as viable cells at 1 uM after 12 hrs by annexin-V FITC/propidium iodide staining based flow cytometric analysis relative to control; type: functional; details: MCF7, 12 h, read-out: Activity; method in brief: as §3
HeLa [10] = assay: Induction of ROS generation in human HeLa cells at 5 uM after 24 hrs by CM-H2DCFDA staining-based FACS analysis; type: functional, cell-based; method in brief: as §2
MCF7 [11] = assay: Induction of nitric oxide production in human MCF7 cells at 5 uM measured over 8 hrs by Griess reaction based assay relative to control; type: functional
Method in brief: (§5)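 Cells seeded at 2×10^6 cells/well for 12 h, then exposed to 1, 5 and 10 μM compound for 8 h at 37 °C. Culture supernatant mixed with Griess reagent (0.002% N-1-naphthyl-ethylenediamine dihydrochloride, 0.5% sulfanilic acid, 14% glacial acetic acid). Nitrite read by absorbance at 550 nm and compared with vehicle group.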

[12] = Cytotoxicity against HEK293 cells assessed as cell viability at 200 uM after 4 hrs by MTT assay relative to control; type: cell-based; details: human, read-out: Activity; method in brief: as §4
[13] = target: c-Jun N-terminal kinase, JNK (Homo sapiens) (UniProt P45983+P53779+P45984); assay: Activation of JNK phosphorylation in human MCF7 cells assessed as increase in ratio of phosphorylated JNK to total JNK level at 5 uM by ELISA; type: cell-based
Method in brief: (§6)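 Cell-based ELISA: HeLa or MCF-7 cells (20×10^3/well) grown overnight at 37 °C, 5% CO2, treated with 5 μM, then fixed and blocked. Probed with rabbit anti-total and anti-phospho P38, JNK or ERK1/2 (1:100), then HRP anti-rabbit IgG. Result is the phospho/total ratio; inhibitor arms use […], […] or SP600125. n=3.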

A549 = assay: Cytotoxicity against human A549 cells assessed as reduction in cell viability after 4 hrs by MTT assay; type: functional, cell-based; method in brief: as §4
MCF7 [14] = assay: Induction of caspase-dependent apoptosis in human MCF7 cells assessed as activation of caspase-9 at 1 to 3 uM after 24 hrs by Western blot analysis; type: functional, cell-based; method in brief: as §1
[15] = target: MAP kinase p38 (Homo sapiens) (UniProt O15264+Q15759+Q16539+P53778); assay: Activation of MAPK p38 phosphorylation in human MCF7 cells assessed as increase in ratio of phosphorylated p38 to total p38 level at 5 uM by ELISA; type: cell-based; method in brief: as §6
MCF7 [16] = assay: Induction of nitric oxide production in human MCF7 cells measured over 8 hrs by Griess reaction based assay; type: functional, cell-based; method in brief: as §5
FaDu = assay: Cytotoxicity against human FADU cells assessed as reduction in cell viability after 4 hrs by MTT assay; type: functional, cell-based
MCF7 [17] = assay: Induction of apoptosis in human MCF7 cells assessed as necrotic cells at 1 uM after 16 hrs by annexin-V FITC/propidium iodide staining based flow cytometric analysis relative to control; type: functional; method in brief: as §3

For `Cn1cc(/C=N\NC(=O)c2cn(C)c3ccc(Br)cc23)c2ccccc21`, the Activity (MCF7 [1]) was “Active”, the Activity (HeLa [2]) was “Active” and the Activity (MCF7 [3]) was “Active”. The Activity (MCF7 [4]) was “Active”, the Activity (MCF7 [5]) was “inactive” and the Activity (MCF7 [6]) was “Active”. The Activity (HeLa [7]) was 12.23%, the Activity (MDA-MB-231) was “Dose-dependent effect” and the IC50 (MDA-MB-231; MDA-MB-231, 4 h) was 5.49 µM. The Activity (MCF7 [8]) was “Dose-dependent effect”, the IC50 (MCF7 [8]; Homo sapiens, MCF7, 4 h, read-out: IC50) was 1.19 µM and the viability at 1 µM (MCF7 [9]) was 40.5%. For the same compound, the Activity (HeLa [10]) was “Active”, the Activity (MCF7 [11]) was 48.9% and the viability at 4 h, 200 µM [12] was 95%. The Activity [13] was “Active”, the Activity (A549) was “Dose-dependent effect” and the IC50 (A549; Homo sapiens, A549, 4 h, read-out: IC50) was 0.793 to 5.49 µM. The Activity (MCF7 [14]) was “inactive”, the Activity [15] was “Active” and the Activity (MCF7 [16]) was “Dose-dependent effect”. The Activity (FaDu) was “Dose-dependent effect”, the IC50 (FaDu) was 9.64 µM and the Activity (MCF7 [17]) was 4.71%.
